Measurements as given in ChEMBL document CHEMBL1136453, “New classes of antibacterial oxazolidinones with C-5, methylene O-linked heterocyclic side chains” (2003).
≈ marks a conversion by molar mass, not a printed value.

Key:
[1] = system: Staphylococcus aureus; test: In vitro minimum inhibitory concentration against coagulase negative Staphylococcus aureus methicillin resistant (CNSMR); type: functional
[2] = system: Staphylococcus aureus; test: In vitro minimum inhibitory concentration against Staphylococcus aureus MRQR; type: functional
[3] = system: Enterococcus faecalis; test: In vitro minimum inhibitory concentration against Enterococcus faecalis; type: functional
Method in brief: (§1)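 Agar dilution per NCCLS protocol with doubling dilutions from 128 to 0.008 mg/L, incubated at 37 °C. Strains came from an in-house culture collection. MIC reported in mg/L.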

[4] = system: Staphylococcus aureus; test: In vitro minimum inhibitory concentration against Staphylococcus aureus Oxford; type: functional; settings: Staphylococcus aureus; read-out: MIC
[5] = system: Staphylococcus aureus; test: In vivo antibacterial activity against Staphylococcus aureus after intravenous administration (10 mg/kg) in mice using (MTT) mouse thigh test
[6] = In vivo antibacterial activity against Staphylococcus aureus after intravenous administration (5 mg/kg) in mice using (MTT) mouse thigh test
[7] = system: Streptococcus pyogenes; test: In vitro minimum inhibitory concentration against Streptococcus pyogenes penicillin sensitive; type: functional; method in brief: as §1

SMILES | MIC [1] [µg/mL] | MIC [2] [µg/mL] | MIC [3] [µg/mL] | MIC [4] [µg/mL] | Activity [5] | Activity [6] | MIC [7] [µg/mL]
O=C([C@@H](O)CO)N1CC=C(c2c(F)cc(N3C[C@H](CO)OC3=O)cc2F)CC1 | 0.25 (≈ 0.628 µM) | 0.5 (≈ 1.26 µM) | 1 (≈ 2.51 µM) | 0.25 (≈ 0.628 µM) | 1.01 | 0.59 | 0.5 (≈ 1.26 µM)
O=C1O[C@@H](COc2cnsn2)CN1c1ccc(C2=CCOCC2)c(F)c1 | 0.25 (≈ 0.662 µM) | 0.25 (≈ 0.662 µM) | 0.5 (≈ 1.32 µM) | 0.25 (≈ 0.662 µM) | 0.45 | 0.11 | 0.25 (≈ 0.662 µM)
C[C@H](O)C(=O)N1CC=C(c2ccc(N3C[C@H](COc4cnsn4)OC3=O)cc2F)CC1 | 0.5 (≈ 1.11 µM) | 0.5 (≈ 1.11 µM) | 1 (≈ 2.23 µM) | 0.25 (≈ 0.557 µM) | 1.14 | 0.43 | 1 (≈ 2.23 µM)
O=C1O[C@@H](COc2ccon2)CN1c1ccc(C2=CCN(CCO)CC2)c(F)c1 | 4 (≈ 9.92 µM) | 8 (≈ 19.8 µM) | 8 (≈ 19.8 µM) | 4 (≈ 9.92 µM) |  |  | 2 (≈ 4.96 µM)
O=C1O[C@@H](COc2ccon2)CN1c1cc(F)c(C2=CCN(Cc3nccs3)CC2)c(F)c1 | 1 (≈ 2.11 µM) | 1 (≈ 2.11 µM) | 2 (≈ 4.22 µM) | 0.5 (≈ 1.05 µM) | 0.28 | 0.07 | 1 (≈ 2.11 µM)
O=C1O[C@@H](COc2ccncn2)CN1c1ccc(C2=CCOCC2)c(F)c1 | 2 (≈ 5.39 µM) | 2 (≈ 5.39 µM) | 4 (≈ 10.8 µM) | 1 (≈ 2.69 µM) | 0.34 | 0.23 | 4 (≈ 10.8 µM)
O=C1O[C@@H](COc2cccc[n+]2[O-])CN1c1ccc(C2=CCOCC2)c(F)c1 |  | > 128 | > 128 | > 128 |  |  | > 128
CS(=O)(=O)C[C@@H](O)C(=O)N1CC=C(c2c(F)cc(N3C[C@H](COc4ccon4)OC3=O)cc2F)CC1 | 0.25 (≈ 0.474 µM) | 0.25 (≈ 0.474 µM) | 0.5 (≈ 0.948 µM) | 0.25 (≈ 0.474 µM) | 1.42 | 1.02 | 0.5 (≈ 0.948 µM)
COC(=O)c1cc(OC[C@H]2CN(c3ccc(C4=CCOCC4)c(F)c3)C(=O)O2)no1 | 32 (≈ 76.5 µM) | 16 (≈ 38.2 µM) | 128 (≈ 306 µM) | 8 (≈ 19.1 µM) |  |  | 16 (≈ 38.2 µM)
O=C1O[C@@H](COc2ncccn2)CN1c1ccc(C2=CCOCC2)c(F)c1 | 16 (≈ 43.1 µM) | 16 (≈ 43.1 µM) | 64 (≈ 172 µM) | 16 (≈ 43.1 µM) |  |  | 32 (≈ 86.2 µM)
Cc1cc(OC[C@H]2CN(c3cc(F)c(C4=CCN(C(=O)[C@@H](O)CO)CC4)c(F)c3)C(=O)O2)on1 | 1 (≈ 2.09 µM) | 2 (≈ 4.17 µM) | 2 (≈ 4.17 µM) | 1 (≈ 2.09 µM) |  |  | 2 (≈ 4.17 µM)
Cc1cccc(OC[C@H]2CN(c3ccc(C4=CCOCC4)c(F)c3)C(=O)O2)n1 |  | > 128 | > 128 | > 128 |  |  | > 128
O=C1O[C@@H](COc2ccccn2)CN1c1ccc(C2=CCOCC2)c(F)c1 | 1 (≈ 2.7 µM) | 1 (≈ 2.7 µM) | 2 (≈ 5.4 µM) | 0.5 (≈ 1.35 µM) | 0.15 | 0 | 2 (≈ 5.4 µM)
O=C1O[C@@H](COc2ccon2)CN1c1ccc(C2=CCOCC2)c(F)c1 | 0.5 (≈ 1.39 µM) | 0.5 (≈ 1.39 µM) | 1 (≈ 2.78 µM) | 0.5 (≈ 1.39 µM) | 0.06 | -0.07 | 0.5 (≈ 1.39 µM)
Cc1cc(OC[C@H]2CN(c3ccc(C4=CCOCC4)c(F)c3)C(=O)O2)no1 | 2 (≈ 5.34 µM) | 2 (≈ 5.34 µM) | 4 (≈ 10.7 µM) | 1 (≈ 2.67 µM) | -0.45 |  | 4 (≈ 10.7 µM)
O=C([C@@H](O)CS(=O)(=O)CCO)N1CC=C(c2c(F)cc(N3C[C@H](COc4ccon4)OC3=O)cc2F)CC1 | 0.25 (≈ 0.448 µM) | 0.5 (≈ 0.897 µM) | 0.5 (≈ 0.897 µM) | 0.25 (≈ 0.448 µM) | 0.32 | 0.1 | 0.25 (≈ 0.448 µM)
O=C1O[C@@H](COc2cccnn2)CN1c1ccc(C2=CCOCC2)c(F)c1 | 2 (≈ 5.39 µM) | 2 (≈ 5.39 µM) | 4 (≈ 10.8 µM) | 2 (≈ 5.39 µM) |  |  | 2 (≈ 5.39 µM)
Cc1nnc(OC[C@H]2CN(c3ccc(C4=CCOCC4)c(F)c3)C(=O)O2)o1 | 8 (≈ 21.3 µM) | 4 (≈ 10.7 µM) | 8 (≈ 21.3 µM) | 4 (≈ 10.7 µM) |  |  | 8 (≈ 21.3 µM)
O=C(C(CO)CO)N1CC=C(c2c(F)cc(N3C[C@H](COc4ccon4)OC3=O)cc2F)CC1 | 0.5 (≈ 1.04 µM) | 0.5 (≈ 1.04 µM) | 1 (≈ 2.09 µM) | 0.5 (≈ 1.04 µM) | 0.41 | 0.37 | 0.5 (≈ 1.04 µM)
O=C1O[C@@H](COc2ccsn2)CN1c1ccc(C2=CCOCC2)c(F)c1 | 0.25 (≈ 0.664 µM) | 0.25 (≈ 0.664 µM) | 0.5 (≈ 1.33 µM) | 0.25 (≈ 0.664 µM) | 0.21 | 0.01 | 0.5 (≈ 1.33 µM)
